Tests used:
[1] = target: Mitochondrial complex I; NADH oxidoreductase (Bos taurus, UniProt P25708+P52505); assay: Inhibition of NADH-ubiquinone oxidoreductase assessed as NADH oxidase activity in bovine heart submitochondrial particles; format: protein-complex assay
Outline: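 Bovine heart mitochondria isolated by differential centrifugation and sonicated to submitochondrial particles. Assay buffer was 75 mM air-saturated Na/K phosphate, pH 7.4, with 1 mM EDTA and 1 mM MgCl2, and 42–219 µg/mL protein, at 30 °C. Inhibitors were added in methanol (≤2% v/v) with 4 min preincubation. Reaction started with 0.16 mM NADH; A340 decrease followed over 4 min. Means of 2–4 independent experiments.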

Mus musculus = assay: Toxicity in mouse at 100 mg/kg, ip; format: organism-based; set-up: dose 100 mg/kg, route intraperitoneal; settings: in vivo
L929 = assay: Cytotoxicity against mouse L929 fibroblasts; format: cell-based
MCF7 = assay: Cytotoxicity against human MCF7 cells; format: functional, cell-based
Outline: (§1)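 Human gastric adenocarcinoma HM02, hepatocellular carcinoma HepG2 and breast adenocarcinoma MCF7 lines tested following NCI directives. Cytotoxicity expressed as IC50.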

[2] = Cytotoxicity against human HM02 cells; format: functional, cell-based; outline: as §1
HepG2 = assay: Cytotoxicity against human HepG2 cells; format: functional, cell-based; outline: as §1

Chain of Mitochondrial complex I; NADH oxidoreductase (P25708 21-464 limits assumed, other chains not shown): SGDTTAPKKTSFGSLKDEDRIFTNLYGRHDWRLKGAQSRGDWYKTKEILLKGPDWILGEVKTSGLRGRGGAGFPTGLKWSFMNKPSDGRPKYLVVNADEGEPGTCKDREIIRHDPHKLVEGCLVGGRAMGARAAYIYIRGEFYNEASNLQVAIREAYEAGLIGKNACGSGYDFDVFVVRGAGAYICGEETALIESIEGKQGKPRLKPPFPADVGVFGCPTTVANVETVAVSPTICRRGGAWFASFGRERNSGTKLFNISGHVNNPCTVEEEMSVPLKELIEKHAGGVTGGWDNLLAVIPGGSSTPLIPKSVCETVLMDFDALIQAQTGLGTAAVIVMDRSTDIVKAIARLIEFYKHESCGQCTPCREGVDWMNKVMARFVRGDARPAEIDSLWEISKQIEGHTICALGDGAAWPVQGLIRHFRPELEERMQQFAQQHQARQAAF

SMILES	IC50 [1] [µM]	also measured
CCCc1c(C/C=C(\C)C/C=C/C(C)C)[nH]c(=O)c(C)c1OC(C)=O [IROMYCIN AA]	> 23.4	–
CCCc1c(CCC(C)CCCC(C)C)[nH]c(=O)c(C)c1O (centres undefined) [IROMYCIN AH]	2.21	–
CCCc1c(C/C=C(\C)C/C=C/C(C)C)[nH]c(=O)c(C)c1OC [IROMYCIN AM]	2.8	–
CCCc1c(C/C=C(\C)C/C=C/C(C)C)oc(=O)c(C)c1O [IROMYCIN AO]	> 26.6	–
CCCc1c(C/C=C(\C)C/C=C/C(C)C)[nH]c(=O)c(C)c1O [IROMYCIN A]	0.461	Activity (Mus musculus): Non-toxic; IC50 (L929): 66 µM; IC50 (MCF7): > 30 µM; IC50 [2]: > 30 µM; IC50 (HepG2): > 30 µM
CCCc1c(C/C=C(\C)C/C=C/C(C)(C)O)[nH]c(=O)c(C)c1OC(C)=O [IROMYCIN BA]	> 22.4	–
CCCc1c(C/C=C(\C)C/C=C/C(C)(C)O)[nH]c(=O)c(C)c1OC [IROMYCIN BM]	> 24.3	–
CCCc1c(C/C=C(\C)C/C=C/C(C)(C)O)[nH]c(=O)c(C)c1O [IROMYCIN B]	17.8	IC50 (L929): 66 µM; IC50 (MCF7): > 30 µM; IC50 [2]: > 30 µM; IC50 (HepG2): > 30 µM
CC/C=C/C/C(C)=C/Cc1[nH]c(=O)c(C)c(O)c1CCC [IROMYCIN C]	3.52	–
CCCc1c(C/C=C(\C)C/C=C/C(C)O)[nH]c(=O)c(C)c1O (centres undefined) [IROMYCIN D]	> 26.5	–
CCCC1(O)C(C/C=C(\C)C/C=C/C(C)C)=NC(=O)C(C)=C1O (centres undefined) [IROMYCIN E]	> 25.3	–
CCCC1=C(C/C=C(\C)C/C=C/C(C)C)N=C(O)C(C)(O)C1=O (centres undefined) [IROMYCIN F]	> 25.3	–
CCCCC/C(C)=C/Cc1oc(=O)c(C)c(O)c1CCC [IROMYCIN MO]	8.55	–
CCCCC/C(C)=C/Cc1[nH]c(=O)c(C)c(O)c1CCC [IROMYCIN M]	1.01	IC50 (L929): 66 µM
CCCc1c(C/C=C(\C)C/C=C/C(C)(C)C)oc(=O)c(C)c1O [IROMYCIN SO]	15.1	–
CCCc1c(C/C=C(\C)C/C=C/C(C)(C)C)[nH]c(=O)c(C)c1O [IROMYCIN S]	0.183	IC50 (L929): 10 µM
C/C=C(\C)[C@H](O)[C@H](C)/C=C(C)/C=C/C/C(C)=C/Cc1nc(OC)c(OC)c(O)c1C [PIERICIDIN A]	0.005	IC50 (L929): 0.00043 µM
